These results are taken from ChEMBL document CHEMBL4765446, “Synthesis of ticagrelor analogues belonging to 1,2,3-triazolo[4,5-d]pyrimidines and study of their antiplatelet and antibacterial activity” (2020).

Values after ≈ are worked out from the molar mass of the structure shown.

For assay [1], the system named is Plasma. Put plainly: Antiplatelet activity in human platelet-rich plasma assessed as inhibition of ADP-induced platelet aggregation at 1.8 uM preincubated for 10 mins followed by ADP addition and measured for 10 mins by light transmission aggregometry relative to control. It counts as functional. The note with it: time 20 min. Put shortly:
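Citrated (3.2%) venous blood from drug-free healthy volunteers aged 20–40 years; PRP from 100 × g 15 min spin, adjusted to 250000/µl with autologous PPP (800 × g 15 min). Compound or vehicle (1% DMSO) preincubated 10 min, then stirring at 1200 rpm, 37 °C, and ADP 10 µM added. Aggregation followed 10 min; AUC expressed as fold-inhibition vs vehicle, mean ± S.D., n = 4–21 donors, Wilcoxon paired test.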

The test system of assay [2] is Staphylococcus aureus. Description: Antibacterial activity against methicillin-resistant Staphylococcus aureus BAA-1556 by broth microdilution method. It counts as functional. Put shortly: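 Single colony from Brain Heart Infusion agar grown overnight in BHI broth, aerobic, 37 °C, 190 rpm. Diluted 100-fold in Mueller-Hinton broth, grown to exponential phase. About 5.10^5 CFU/ml then incubated with or without a range of concentrations, vehicle 1% DMSO. Growth read as OD600. MIC per EUCAST is the lowest concentration with no visible growth, i.e. ΔOD600 versus blank (medium + 1% DMSO) equal to zero.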
On the technique in general: Dilution methods test growth across graded concentrations, often in twofold steps.

For orientation: MIC means the smallest concentration in the dilution series that meets the test's criterion for growth inhibition. A low value points to inhibition by little substance. For `CCCSc1nc(N[C@@H]2C[C@H]2c2ccc(F)c(F)c2)c2nnn([C@@H]3C[C@H](O)[C@@H](O)[C@H]3O)c2n1`, in assay [1], the “fold change (FC)” value came out at 4.8. The compound further showed a minimum inhibitory concentration (MIC) in assay [2] of 25 µM (≈ 12 µg/mL).

Turning to `CCCSc1nc(N[C@@H]2C[C@H]2c2ccccc2)c2nnn([C@@H]3C[C@H](OCCO)[C@@H](O)[C@H]3O)c2n1`, the “fold change (FC)” value in assay [1] stood at 3.1. Also, the MIC in assay [2] was > 200 µM.

As for `O[C@@H]1[C@H](O)[C@@H](O)C[C@H]1n1nnc2c(N[C@@H]3C[C@H]3c3ccc(F)c(F)c3)nc(Cl)nc21`, in assay [1], the “fold change (FC)” value turned out to be 1.1. The MIC in assay [2] is > 200 µM.

For `C[C@@H](O)CSc1nc(N[C@@H]2C[C@H]2c2ccc(F)c(F)c2)c2nnn([C@@H]3C[C@H](O)[C@@H](O)[C@H]3O)c2n1`, the “fold change (FC)” value in assay [1] is on record as 6.2. For the same compound, the MIC in assay [2] was > 200 µM.

For the compound `OCCCSc1nc(N[C@@H]2C[C@H]2c2ccc(F)c(F)c2)c2nnn([C@@H]3C[C@H](OCCO)[C@@H](O)[C@H]3O)c2n1`, the “fold change (FC)” value in assay [1] stood at 1. The minimal inhibitory concentration (MIC) in assay [2] was > 200 µM.

As to `C[C@H](O)CSc1nc(N[C@@H]2C[C@H]2c2ccc(F)c(F)c2)c2nnn([C@@H]3C[C@H](O)[C@@H](O)[C@H]3O)c2n1`, the “fold change (FC)” value in assay [1] stood at 2. Moreover, the MIC in assay [2] was > 200 µM.

Regarding `CCn1nnc2c(N[C@@H]3C[C@H]3c3ccc(F)c(F)c3)nc(SC)nc21`, the “fold change (FC)” value in assay [1] is on record as 0.87. In assay [2], the MIC is > 200 µM.

Take `CCCSc1nc(N[C@@H]2C[C@H]2c2ccc(F)c(F)c2)c2nnn(CC)c2n1`: the “fold change (FC)” value in assay [1] came to 0.97. Besides, in assay [2], the MIC is > 200 µM.

For the compound `CCCSc1nc(N[C@@H]2C[C@H]2c2ccc(F)c(F)c2)c2nnn(C)c2n1`, in assay [1], the “fold change (FC)” value is 1.08. The MIC in assay [2] was > 200 µM.

As for `CCCSc1nc(NCCc2ccc(F)c(F)c2)c2nnn([C@@H]3C[C@H](OCCO)[C@@H](O)[C@H]3O)c2n1`, in assay [1], the “fold change (FC)” value amounted to 1.1. For the same compound, the MIC in assay [2] was > 200 µM.

As for `CC(O)CSc1nc(N[C@@H]2C[C@H]2c2ccc(F)c(F)c2)c2nnn([C@@H]3C[C@H](OCCO)[C@@H](O)[C@H]3O)c2n1` (stereo partly specified), in assay [1], the “fold change (FC)” value worked out at 1.7. Also, the MIC in assay [2] was > 200 µM.

For `CSc1nc(N[C@@H]2C[C@H]2c2ccc(F)c(F)c2)c2nnn(C)c2n1`, in assay [1], the “fold change (FC)” value is recorded as 0.94. Further, in assay [2], the MIC is > 200 µM.

In the case of `OCCCSc1nc(N[C@@H]2C[C@H]2c2ccc(F)c(F)c2)c2nnn([C@@H]3C[C@H](O)[C@@H](O)[C@H]3O)c2n1`, the “fold change (FC)” value in assay [1] was determined as 2.7. In assay [2], the MIC is > 200 µM.

As for `CCCSc1nc(N[C@@H]2C[C@H]2c2ccc(F)c(F)c2)c2nnn(C3CCCC3)c2n1`, the “fold change (FC)” value in assay [1] is reported as 1. Besides, in assay [2], the minimum inhibitory concentration (MIC) was > 200 µM.

Consider `CCCSc1nc(N)c2nnn([C@@H]3C[C@H](O)[C@@H](O)[C@H]3O)c2n1`, for which the “fold change (FC)” value in assay [1] is given as 1.1. Also, in assay [2], the MIC is > 200 µM.

For `CCCSc1nc(N)c2nnn([C@@H]3C[C@H](OCCO)[C@@H](O)[C@H]3O)c2n1`, the “fold change (FC)” value in assay [1] came out at 1.1. For the same compound, the MIC in assay [2] was > 200 µM.

With `CCSc1nc(N[C@@H]2C[C@H]2c2ccc(F)c(F)c2)c2nnn(CC)c2n1`, in assay [1], the “fold change (FC)” value was 0.91. Also, the MIC in assay [2] is > 200 µM.

Turning to `CCCSc1nc(NC2CC2)c2nnn([C@@H]3C[C@H](OCCO)[C@@H](O)[C@H]3O)c2n1`, the “fold change (FC)” value in assay [1] is 2.6. The MIC in assay [2] was > 200 µM.

`CCSc1nc(N[C@@H]2C[C@H]2c2ccc(F)c(F)c2)c2nnn(C)c2n1`: the “fold change (FC)” value in assay [1] was 0.97. The MIC in assay [2] is > 200 µM.

Turning to `Nc1nc(SCCCO)nc2c1nnn2[C@@H]1C[C@H](O)[C@@H](O)[C@H]1O`, the “fold change (FC)” value in assay [1] came to 1. In addition, in assay [2], the minimum inhibitory concentration (MIC) is > 200 µM.

For the compound `CC(O)CSc1nc(N)c2nnn([C@@H]3C[C@H](O)[C@@H](O)[C@H]3O)c2n1` (stereo partly specified), the “fold change (FC)” value in assay [1] worked out at 1. Moreover, the MIC in assay [2] is > 200 µM.

Regarding `O[C@@H]1[C@H](O)[C@@H](O)C[C@H]1n1nnc2c(N[C@@H]3C[C@H]3c3ccc(F)c(F)c3)ncnc21`, in assay [1], the “fold change (FC)” value stood at 1. Besides, the MIC in assay [2] is > 200 µM.

In the case of `CCCSc1nc(N[C@@H]2C[C@H]2c2ccc(F)c(F)c2)c2nnn([C@@H]3C[C@H](OCCO)[C@@H](O)[C@H]3O)c2n1` [TICAGRELOR], the “fold change (FC)” value in assay [1] worked out at 4.3. The compound further showed a minimum inhibitory concentration (MIC) in assay [2] of 25 µM (≈ 13.1 µg/mL).
